Laboratory results reported in PubChem BioAssay.
Activity calls are given as the source filed them.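 The calls were made as follows, unless noted: active = viability at or under a set limit in both replicates, limit being median viability minus 3 SD (cut at about 48% in these data, passing the limit was not always enough); inconclusive = at or under the limit in just one replicate; inactive = at or above the limit in both replicates.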

Key:
[1] = reducers of endogenous Her2 protein level, primary screen, SKBR3 breast tumor cells, AlphaScreen, ATP viability (AID 461;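 active = Her2 level under about 52% in both replicate screens, with viability over 70% of control, limit read from the data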;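 as to Her2 level: lower value means less Her2 protein in the cells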;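 as to viability: percent of carrier control wells set as 100% viability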); conditions: 18-24 h, measured here: SKBR3 viability, ATP luminescence, at 10 µM
[2] = molecular target: Receptor tyrosine-protein kinase erbB-2 (Homo sapiens) (UniProt P04626); experiment: as above; conditions: 18-24 h, at 10 µM, stronger effect = lower value
Chain of Receptor tyrosine-protein kinase erbB-2 (Homo sapiens) (P04626 whole entry, looked up): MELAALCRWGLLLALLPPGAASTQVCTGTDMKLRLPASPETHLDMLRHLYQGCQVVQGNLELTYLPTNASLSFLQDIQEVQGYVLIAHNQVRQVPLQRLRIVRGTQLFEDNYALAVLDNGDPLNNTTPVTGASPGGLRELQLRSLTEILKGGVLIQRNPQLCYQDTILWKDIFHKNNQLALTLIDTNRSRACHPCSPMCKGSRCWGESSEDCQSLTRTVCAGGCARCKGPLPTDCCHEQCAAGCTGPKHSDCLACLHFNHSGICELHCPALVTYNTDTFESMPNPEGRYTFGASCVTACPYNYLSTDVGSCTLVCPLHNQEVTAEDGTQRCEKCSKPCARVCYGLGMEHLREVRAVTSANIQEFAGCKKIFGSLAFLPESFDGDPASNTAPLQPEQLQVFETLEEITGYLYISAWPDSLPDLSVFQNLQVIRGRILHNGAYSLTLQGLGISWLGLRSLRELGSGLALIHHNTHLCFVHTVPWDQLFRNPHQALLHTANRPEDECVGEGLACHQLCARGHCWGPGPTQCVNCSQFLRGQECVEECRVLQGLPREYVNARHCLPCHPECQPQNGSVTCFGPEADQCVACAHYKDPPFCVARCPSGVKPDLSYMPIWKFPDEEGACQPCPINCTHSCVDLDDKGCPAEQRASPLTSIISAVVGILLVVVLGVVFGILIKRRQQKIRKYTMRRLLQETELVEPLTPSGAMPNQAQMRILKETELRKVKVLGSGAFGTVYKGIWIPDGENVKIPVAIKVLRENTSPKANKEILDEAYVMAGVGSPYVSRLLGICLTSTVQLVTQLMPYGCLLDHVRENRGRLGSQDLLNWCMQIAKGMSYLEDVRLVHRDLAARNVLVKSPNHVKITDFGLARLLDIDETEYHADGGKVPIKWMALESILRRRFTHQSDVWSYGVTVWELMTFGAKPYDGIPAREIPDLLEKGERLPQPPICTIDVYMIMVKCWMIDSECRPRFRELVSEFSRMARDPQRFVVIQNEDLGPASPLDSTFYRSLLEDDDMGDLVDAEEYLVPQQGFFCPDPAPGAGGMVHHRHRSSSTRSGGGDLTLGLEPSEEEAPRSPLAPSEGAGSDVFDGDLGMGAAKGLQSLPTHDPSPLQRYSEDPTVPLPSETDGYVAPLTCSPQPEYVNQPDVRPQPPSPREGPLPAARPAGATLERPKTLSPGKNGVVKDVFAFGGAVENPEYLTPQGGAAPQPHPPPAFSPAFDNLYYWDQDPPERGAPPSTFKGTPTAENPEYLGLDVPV

[3] = SK-BR-3 cell growth inhibitors, pilot screen, 24 h, human (AID 572;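 active = viability at or below 10% of carrier control in both of two separate runs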;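 also: compound exposure lasted between 18 and 24 h rather than exactly 24 h; 100% = carrier-treated control wells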); conditions: SK-BR-3 viability, CellTiter-Glo luminescence, at 10 µM, stronger effect = lower value
[4] = HUVEC growth inhibition – cell-based, human, primary screen (AID 575;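 active = viability at or below 30% in both replicate assays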;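 also: 100% = median of untreated cell wells with 0.1% DMSO on each plate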); conditions: HUVEC proliferation, CellTiter-Glo luminescence, 72 h; at 10 µM; stronger effect = lower value
Summary of the method: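 Test system: primary human umbilical vein endothelial cells. Quantity: 1250 cells/well. Compound: single 10 µM dose, 0.1% DMSO, from 5x medium stock. Timing: 72 h treatment at 37 °C. Detection: ATP-based CellTiter-Glo luminescent read. Benchmarks: vehicle and MePR control wells. Format: 384-well plates coated with collagen.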

[5] = growth inhibitors of H69AR lung tumor, primary screen, human, duplicate replicates (AID 580); conditions: H69AR lung tumor cells viability, ATP luminescence, 72 h; at 10 µM; stronger effect = lower value;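 also: 100% = mean luminescence of untreated wells and 0% = no signal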
[6] = reversal of MRP1-mediated doxorubicin resistance, pilot screen, H69AR cells, doxorubicin co-treatment (AID 601;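 active = viability loss from added drug above about 55%, and viability with drug at most 40%, in both replicates, limit read from the data, passing the limit was not always enough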); conditions: CellTiter-Glo, 72 h, at 10 µM; for differential viability (reversal): stronger effect = higher value
[7] = 384-well plate pilot, post-Golgi transport modulator project, inhibition of yeast transport mutant growth (AID 636; in the data active = inhibition above about 31%); conditions: absorbance 615 nm, about 18 h, stronger effect = higher value
[8] = growth suppression of yeast trafficking mutant, preliminary HTS, modulators of trafficking downstream of Golgi apparatus project, 1536-format plate, OD 615 nm (AID 637; in the data active = inhibition above about 30%); conditions: yeast transport mutant growth, absorbance 615 nm, 18 h; stronger effect = higher value
[9] = H69AR cells + 2 uM doxorubicin, measured here: viability with 2 uM doxorubicin, stronger effect = lower value
[10] = H69AR cells, compound alone cytotoxicity

| Compound | viability [1] [%] | Her2 level [2] | viability [3] | viability [4] | viability [5] | differential viability (reversal) ([6]; H69AR cells + 2 uM doxorubicin) | viability [6, 9] [%] | viability [6, 10] [%] | inhibition [7] | inhibition [8] |
| --- | --- | --- | --- | --- | --- | --- | --- | --- | --- | --- |
| Cc1nc2ccc(CCO)cc2s1 | 97.5 | 95.5% (inactive) | 97.5% (inactive) | 102% (inactive) | 93.9% (inactive) | -0.945% (inactive) | 94.8 | 93.9 | -5.89% (inactive) | 0.79% (inactive) |
| Cc1cc(OCC(O)CN2CCN(CCO)CC2)ccc1C(C)C (stereo not given) | 86.5 | 96% (inactive) | 86.5% (inactive) | 101% (inactive) | 95.3% (inactive) | 10.5% (inactive) | 84.8 | 95.3 | -2.21% (inactive) | -1.67% (inactive) |
| CCCc1cc(C(N)=O)c(NC(=O)c2ccco2)s1 | 102 | 73.5% (inactive) | 102% (inactive) | 94.2% (inactive) | 87.3% (inactive) | -5.96% (inactive) | 93.3 | 87.3 | -3.29% (inactive) | 1.15% (inactive) |
| COC(=O)c1cc(NC(=O)C2CC=CCC2C(=O)O)cc(C(=O)OC)c1 (stereo not given) | 97.5 | 86.5% (inactive) | 97.5% (inactive) | 104% (inactive) | 109% (inactive) | 15.8% (inactive) | 92.7 | 109 | -4.8% (inactive) | -1.94% (inactive) |
| COC(=O)CCCCCNc1ccc(C(=O)OC)cc1N | 107 | 86% (inactive) | 107% (inactive) | 98.5% (inactive) | 91.5% (inactive) | 6.14% (inactive) | 85.4 | 91.5 | -7.16% (inactive) | -6.5% (inactive) |
| CC1(C)Cc2cccc(OCC(=O)O)c2O1 | 107 | 90% (inactive) | 107% (inactive) | 94.5% (inactive) | 95.4% (inactive) | 7.61% (inactive) | 87.8 | 95.4 | -4.53% (inactive) | -3.97% (inactive) |
| Cc1ccc(Nc2nc(N)nc(CN3CCCCCC3)n2)cc1 | 79.5 | 73.5% (inactive) | 79.5% (inactive) | 65.7% (inactive) | 78.4% (inactive) | -10.4% (inactive) | 88.8 | 78.4 | -1.69% (inactive) | 2.83% (inactive) |
| COC(=O)c1c(-c2ccc(F)cc2)noc1N | 94 | 97.5% (inactive) | 94% (inactive) | 89.4% (inactive) | 93.3% (inactive) | 3.79% (inactive) | 89.5 | 93.3 | -2.97% (inactive) | 1.33% (inactive) |
| O=C(Cn1cnc2c(cnn2-c2ccc(F)cc2)c1=O)N1CCCc2ccccc21 | 112 | 86.5% (inactive) | 112% (inactive) | 85.6% (inactive) | 94.4% (inactive) | -7.36% (inactive) | 102 | 94.4 | -4.67% (inactive) | -2.79% (inactive) |
| Cn1cnc(S(=O)(=O)Nc2ccc(C(F)(F)F)cc2)c1 | 86 | 98.5% (inactive) | 86% (inactive) | 105% (inactive) | 91.7% (inactive) | 6.29% (inactive) | 85.4 | 91.7 | 1.41% (inactive) | -11.7% (inactive) |
| Cc1cccc(NC(=O)CCN2CCN(C/C=C/c3ccccc3)CC2)c1 | 87.5 | 84.5% (inactive) | 87.5% (inactive) | 66% (inactive) | 86.3% (inactive) | -9.71% (inactive) | 96.1 | 86.3 | -2.53% (inactive) | 3.23% (inactive) |
| CCc1c(C(=O)N2CCOCC2)csc1C | 120 | 154% (inactive) | 120% (inactive) | 101% (inactive) | 106% (inactive) | 20.8% (inactive) | 84.9 | 106 | -3.95% (inactive) | -8.33% (inactive) |
| Cc1ccc(NC(=O)CS(=O)CC(=O)NCC2CCCO2)cc1 (stereo not given) | 96.5 | 120% (inactive) | 96.5% (inactive) | 103% (inactive) | 96.8% (inactive) | 7.8% (inactive) | 89 | 96.8 | -1.62% (inactive) | 25% (inactive) |
| NC(=O)COC(=O)CNC(=O)c1ccc(Cl)cc1 | 125 | 98% (inactive) | 125% (inactive) | 86.1% (inactive) | 101% (inactive) | 16.1% (inactive) | 84.7 | 101 | -2.4% (inactive) | -0.81% (inactive) |
| Cc1ccc(NS(=O)(=O)c2cn(C)cn2)cc1 | 95 | 88% (inactive) | 95% (inactive) | 100% (inactive) | 92.7% (inactive) | 5.86% (inactive) | 86.8 | 92.7 | -2.63% (inactive) | 2.36% (inactive) |
| COc1ccc(CCNC(=O)C2CCN(Cc3nc(-c4cccc(Cl)c4)oc3C)CC2)cc1OC | 83.5 | 81.5% (inactive) | 83.5% (inactive) | 47.9% (inactive) | 73.4% (inactive) | -27.2% (inactive) | 101 | 73.4 | -5.13% (inactive) | -1.45% (inactive) |
| Cn1cccc1C1NC(=O)c2c(sc3c2CCC(C(C)(C)C)C3)N1 (stereo not given) | 110 | 77.5% (inactive) | 110% (inactive) | 125% (inactive) | 90.4% (inactive) | -11% (inactive) | 101 | 90.4 | -9.86% (inactive) | 1.67% (inactive) |
| N#Cc1c(-c2ccccc2)nc(SCc2nc(N)nc(N3CCCCC3)n2)[nH]c1=O | 90.5 | 86.5% (inactive) | 90.5% (inactive) | 81.5% (inactive) | 99.9% (inactive) | -2.35% (inactive) | 102 | 99.9 | -6% (inactive) | 5.08% (inactive) |
| CCCn1c(=O)c2ccccc2n2c(SCCOc3ccccc3F)nnc12 | 72 | 102% (inactive) | 72% (inactive) | 85.2% (inactive) | 88.8% (inactive) | 18.1% (inactive) | 70.7 | 88.8 | 2.08% (inactive) | -6.72% (inactive) |
| CCOc1cc(S(=O)(=O)N2CCC(Cc3ccccc3)CC2)c(OCC)cc1-n1cnnn1 | 77.5 | 102% (inactive) | 77.5% (inactive) | 90.7% (inactive) | 99.7% (inactive) | 32.5% (inactive) | 67.2 | 99.7 | 5.95% (inactive) | -1.59% (inactive) |
| Cc1ncc(CSc2nc3ccccc3[nH]2)c(N)n1 | 104 | 92.5% (inactive) | 104% (inactive) | 115% (inactive) | 104% (inactive) | 16.8% (inactive) | 87.5 | 104 | -2.03% (inactive) | 1.43% (inactive) |
| CSCCC(C(=O)Nc1ccc2c(c1)OCO2)N1C(=O)c2ccccc2C1=O (stereo not given) | 91 | 79% (inactive) | 91% (inactive) | 88.1% (inactive) | 96.4% (inactive) | 4.44% (inactive) | 92 | 96.4 | -1.3% (inactive) | -1.43% (inactive) |
| O=C(CSc1ncnc2c1oc1ccccc12)NCc1ccco1 | 140 | 60% (inactive) | 140% (inactive) | 83.7% (inactive) | 76.4% (inactive) | -5.7% (inactive) | 82.1 | 76.4 | -6.27% (inactive) | 2.62% (inactive) |
| c1cnn(-c2cc(N3CCOCC3)ncn2)c1 | 70 | 117% (inactive) | 70% (inactive) | 90.2% (inactive) | 93% (inactive) | 7.52% (inactive) | 85.5 | 93 | 4.47% (inactive) | 21.6% (inactive) |
| COc1cccc(C(=O)n2cnnc2N)c1OC | 120 | 88.5% (inactive) | 120% (inactive) | 89.2% (inactive) | 89.9% (inactive) | 6.76% (inactive) | 83.1 | 89.9 | -5.6% (inactive) | -3.49% (inactive) |
| Cc1ccccc1C1CC(c2ccccc2)Nc2ncnn21 (stereo not given) | 90 | 87.5% (inactive) | 90% (inactive) | 94.8% (inactive) | 64.2% (inactive) | -31.1% (inactive) | 95.3 | 64.2 | 1.47% (inactive) | -6.39% (inactive) |
| CCn1nc(NC(=O)c2cccnc2)c2cc3ccccc3nc21 | 90 | 70.5% (inactive) | 90% (inactive) | 84.4% (inactive) | 89.8% (inactive) | 15.2% (inactive) | 74.6 | 89.8 | -8.38% (inactive) | -3.17% (inactive) |
| CCN1CCN(CCCNC(=O)C2c3ccccc3C(=O)N(C)C2c2ccc(OC)cc2)CC1 (stereo not given) | 102 | 99% (inactive) | 102% (inactive) | 95.9% (inactive) | 110% (inactive) | 16.8% (inactive) | 93.2 | 110 | -1.64% (inactive) | -0.79% (inactive) |
